These results are taken from paper PMC12264769 (RSC Medicinal Chemistry, 2025).

SMILES strings stand for the structures. Read-outs that look alike come from different tables or passages of the source.

Assay [1] relates to prostatic small cell carcinoma cell line (PC-3). The assay is described as follows: MTT anti-proliferative assay, PC-3. It counts as cell-based. For orientation: Formazan colour is commonly taken as a measure of viable cells.
Assay [2] deals with human breast cancer cell line (MCF-7). Description: MTT anti-proliferative assay, MCF-7. It counts as cell-based.
Assay [3] deals with normal human embryonic kidney (HEK-293) cell line. Description: MTT cytotoxicity towards normal cell line HEK-293. It counts as cell-based.
Assay [4] concerns murine mammary carcinoma cell line (4T1). Description: MTT anti-proliferative assay, 4T1. It counts as cell-based. The following applies: read-out: 4T1 IC50, 48-hour treatment, mean ± SD (n = 2).
For assay [5], the system named is MCF-7 cells. The assay is described as follows: annexin-V/FITC-PI apoptosis assay. The note with it: MCF-7, 48 hours, at respective IC50. It counts as cell-based, human.
In assay [6] the test system is MCF-7 cells. The assay is described as follows: ROS generation. It counts as cell-based, human. The following applies: MCF-7, IC50 dose, vs 1% DMSO control. The gist of the method: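 After 24 h in 12-well plates, MCF-7 cells were treated for 48 h with test compound, reference compound, or 1% DMSO as control. Medium was replaced with 10 μM DCFH-DA for 10 min at 37 °C in darkness. DCF fluorescence was imaged by laser scanning confocal microscopy at 60× (ex 485 nm, em 535 nm). Intensity was quantified by image analysis as relative fluorescence (%) versus control. Data are mean standard deviation (n = 2), with one-way ANOVA.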

For assay [7], the system named is MCF-7 cells. The assay is described as follows: Nuclear staining assay. It counts as cell-based, human. The note with it: MCF-7, IC50, 48 hours, vs control and BG-45.
Setting [8] is: read-out: PC-3 IC50, MTT, 48-hour treatment, mean ± SD (n = 2).
Where [9] appears, read: read-out: MCF-7 IC50, MTT, 48-hour treatment, mean ± SD (n = 2).
[10] abbreviates: read-out: HEK-293 IC50, MTT, 48-hour treatment, mean ± SD (n = 2).
Setting [11] is: Homo sapiens, MCF7, 48 h, read-out: MCF-7 IC50, MTT, 48-hour treatment, mean ± SD (n = 2).

The IC50 is the point on the concentration scale where inhibition reaches its midpoint. For the molecule `COc1ccc(-c2noc(-c3cccs3)c2C(F)(F)F)cc1` [TTI-3], the IC50 came out at 21.97 ± 0.21 µM in assay [1] (setting [8]), 21.5 ± 0.11 µM in assay [2] (setting [9]), 102.2 ± 0.27 µM in assay [3] (setting [10]) and 24.3 ± 0.24 µM in assay [4].
Take `COc1ccc(-c2noc(-c3cccs3)c2C(F)(F)F)cc1OC` [TTI-4, 3-(3,4-dimethoxyphenyl)-5-(thiophen-2-yl)-4-(trifluoromethyl)isoxazole]: the concentration for half-maximal inhibition (IC50) worked out at 8.08 ± 0.29 µM in assay [1] (setting [8]), 2.91 ± 0.13 µM in assay [2] (setting [9]), 70.49 ± 0.22 µM in assay [3] (setting [10]) and 11.6 ± 0.35 µM in assay [4]. Further, the “superior anti-breast cancer activity than TTI-3” value in assay [2] (MCF-7 IC50 compared with TTI-3) came out at 7 times.
As for `FC(F)(F)c1c(-c2ccc3c(c2)OCCO3)noc1-c1cccs1` [TTI-5, 3-(2,3-dihydrobenzo[b][1,4]dioxin-6-yl)-5-(thiophen-2-yl)-4-(trifluoromethyl)isoxazole], the IC50 in assay [1] (setting [8]) turned out to be 26.89 ± 0.11 µM; in assay [3] (setting [10]), 109.7 ± 0.13 µM; in assay [4], 28.6 ± 0.09 µM.
`COc1cc(-c2noc(-c3cccs3)c2C(F)(F)F)cc(OC)c1OC` [TTI-6, 5-(thiophen-2-yl)-4-(trifluoromethyl)-3-(3,4,5-trimethoxyphenyl)isoxazole]: the “total apoptotic percentage (Q2 and Q4)” value in the assay with MCF-7 cells [5] is listed as 50.0 ± 1.3%. Also, the IC50 is 7.67 ± 0.31 µM in assay [1] (setting [8]); 1.92 µM in assay [2] (setting [11]); 1.91 ± 0.09 µM in assay [2] (setting [9]); 68.29 ± 0.11 µM in assay [3] (Homo sapiens, HEK293, 48 h, read-out: HEK-293 IC50, MTT, 48-hour treatment, mean ± SD (n = 2)); 10.9 ± 0.2 µM in assay [4]. For the same molecule, the “selectivity for MCF-7 over other cancer cell lines (first value)” value in assay [2] (matches 4T1/MCF-7 IC50 ratio) is given as 5.70 fold. The “selectivity for MCF-7 over other cancer cell lines (second value)” value in assay [2] (matches PC-3/MCF-7 IC50 ratio) was 4 fold. The “selectivity for MCF-7 cells over HEK-293 cell lines” value in assay [2] (ratio of IC50 values) stood at 35.62 fold. Besides, the “relative fluorescence intensity vs control (ROS)” value with MCF-7 cells [6] was “significant increase”. Moreover, in the assay with MCF-7 cells [7], the “nuclear / cell morphology (DAPI, AO staining)” value is on record as “significant alteration in cell morphology”.
Take `FC(F)(F)c1c(-c2ccc(Cl)cc2)noc1-c1cccs1` [TTI-9]: the IC50 was found to be 21.92 ± 0.21 µM in assay [1] (setting [8]), 20.4 ± 0.21 µM in assay [2] (setting [9]), 96.6 ± 0.47 µM in assay [3] (setting [10]) and 21.72 ± 0.19 µM in assay [4].
Regarding `FC(F)(F)c1ccc(-c2noc(-c3cccs3)c2C(F)(F)F)cc1` [TTI-11], the IC50 is 20.99 ± 0.19 µM in assay [1] (setting [8]), 19.3 ± 0.24 µM in assay [2] (setting [9]), 92.75 ± 0.15 µM in assay [3] (setting [10]) and 19.36 ± 0.19 µM in assay [4].
Take `O=[N+]([O-])c1ccc(-c2noc(-c3cccs3)c2C(F)(F)F)cc1` [TTI-12, 3-(4-nitrophenyl)-5-(thiophen-2-yl)-4-(trifluoromethyl)isoxazole]: the IC50 in assay [1] (setting [8]) came out at 15.4 ± 0.25 µM; in assay [2] (setting [9]) it was 17.03 ± 0.12 µM; in assay [3] (setting [10]) it was 83.77 ± 0.28 µM; in assay [4], 17 ± 0.31 µM.
`COc1ccc(-c2noc(-c3ccc(C)s3)c2C(F)(F)F)cc1OC` [TTI-13, 3-(3,4-dimethoxyphenyl)-5-(5-methylthiophen-2-yl)-4-(trifluoromethyl)isoxazole]: the IC50 in assay [1] (setting [8]) was determined as 14.2 ± 0.41 µM; in assay [2] (setting [11]), 13.4 ± 0.19 µM; in assay [3] (setting [10]) it was 75.91 ± 0.16 µM; in assay [4], 15.15 ± 0.1 µM.
Take `COc1ccc(-c2noc(-c3cccs3)c2C(F)F)cc1OC` [TTI-14, 4-(difluoromethyl)-3-(3,4-dimethoxyphenyl)-5-(thiophen-2-yl)isoxazole]: the IC50 in assay [1] (48 h, read-out: PC-3 IC50, MTT, 48-hour treatment, mean ± SD (n = 2)) worked out at 13 ± 0.17 µM; in assay [2] (setting [9]) it was 9.09 ± 0.25 µM; in assay [3] (setting [10]), 71.14 ± 0.21 µM; in assay [4], 11.7 ± 0.14 µM.
As to `FC(F)(F)c1c(-c2cnn3c(-c4ccccc4)ccnc23)noc1-c1cccs1` [TTI-15, 3-(7-phenylpyrazolo[1,5-a]pyrimidin-3-yl)-5-(thiophen-2-yl)-4-(trifluoromethyl)isoxazole], the IC50 in assay [1] (setting [8]) was determined as 13.7 ± 0.39 µM; in assay [2] (setting [11]), 9.44 ± 0.22 µM; in assay [3] (setting [10]) it was 74.3 ± 0.25 µM; in assay [4], 14.3 ± 0.21 µM.
